Consider ten compounds from PubChem BioAssay AID588627 (Johns Hopkins Ion Channel Center, 2011).

Out of some 310,000 compounds screened, about 1,400 (0.45%) were called active.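 Rule for the calls: active = calcium response B-score plate-corrected fluorescence ratio at least 3 library SD, with starting fluorescence B-score inside 5 SD; inactive = the rest.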 The full list was thinned out, with actives kept by preference.

Mas-related G-protein coupled receptor member X1 (Homo sapiens), sequence (Q96LB2 whole entry, looked up): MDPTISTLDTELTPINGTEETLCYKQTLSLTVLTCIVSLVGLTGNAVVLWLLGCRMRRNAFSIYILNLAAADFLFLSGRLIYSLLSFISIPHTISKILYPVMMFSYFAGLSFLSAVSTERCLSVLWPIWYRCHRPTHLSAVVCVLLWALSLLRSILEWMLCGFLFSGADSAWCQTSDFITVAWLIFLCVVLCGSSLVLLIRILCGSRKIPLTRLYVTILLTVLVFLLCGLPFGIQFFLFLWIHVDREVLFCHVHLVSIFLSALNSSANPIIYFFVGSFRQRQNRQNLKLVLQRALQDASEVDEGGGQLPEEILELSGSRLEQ

The test concerns the target Mas-related G-protein coupled receptor member X1 (Homo sapiens) (UniProt Q96LB2). As to the kind of experiment: MrgX1 activation via calcium signaling – HEK293 cells, Fluo-4 calcium flux, primary screen (AID 588627).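 For B-score: B-score of the peak-minus-trough calcium fluorescence change over baseline.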 The following applies: Fluo-4 calcium fluorescence, agonist mode, at 10 µM; stronger effect = higher value. In outline:
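Material: MrgX1-expressing HEK293 cells; input: 15,000 cells per well; doses: test compound given as first of three sequential additions; schedule: overnight plating before 1 h dye loading; technique: Fluo-4 NW calcium-flux fluorescence, kinetic read; evaluation: baseline-normalised fluorescence change ratio, B-scored; control set: plate-wise positive and negative controls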
Turning to `CCCCC(=O)N/N=C/c1c(O)n(-c2ccccc2)c(=O)[nH]c1=O`, the B-score result is “inactive”.
With `O=C1NC(=O)N(Cc2ccco2)C(=O)/C1=C\c1cccn1CCOc1ccccc1` the entry was “inactive”; with `CCCCC(=O)N/N=C/c1c(O)n(CC)c(=S)n(CC)c1=O`, 66 (active); with `Cc1ccc2c(c1)=C/C(=C\c1c(O)[nH]c(=O)[nH]c1=O)C(=O)N=2`, “inactive”.
As to `CC1=C(C(=O)Nc2ccccc2)S(=O)(=O)CCO1`, the B-score result was “inactive”.
With `O=C1NC(=O)N(Cc2ccco2)C(=O)/C1=C\c1ccc(-c2ccc(F)cc2)o1` the figure was 28.4 (active); with `CCN(N=Nc1nonc1OC)c1nonc1OC`, “inactive”; with `Cc1cc(/C=C2/C(=O)NC(=O)N(Cc3ccco3)C2=O)c(C)n1-c1ccc(C(=O)O)cc1`, “inactive”.
Take `COc1ccc2c(c1)[C@]13CCCCC1C(C2)N(C)CC3` (stereo not given in full): the B-score result is “inactive”.
Consider `CCCCC(=O)N/N=C/c1c(O)n(CCC2=CCCCC2)c(=O)[nH]c1=O`, for which the B-score result was “inactive”.
